According to ChEMBL document CHEMBL1255460, “Cyclotide interactions with the nematode external surface” (Antimicrob Agents Chemother, 2010):
Activity calls are given as the source filed them. The calls are words filed in the database; no cut-off is given here.

Columns and labels:
Type in all cases: functional, organism-based
[1] = system: Haemonchus contortus; test: Antiparasitic activity against adult Haemonchus contortus assessed as [3H]inulin uptake at 1000 nM
[2] = system: Haemonchus contortus; test: Antiparasitic activity against adult Haemonchus contortus assessed as decrease in motility
Outline: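 Adult worms in groups of 10 in RPMI-based medium at 37°C, given ivermectin in DMSO at 0.1 to 100 nM, with 0.2% DMSO controls. Motility scored 30 h after start, using the O'Grady and Kotze system. Triplicate.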

[3] = system: Haemonchus contortus; test: Antiparasitic activity against adult Haemonchus contortus assessed as [3H]inulin uptake at 10 nM
Outline: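 Adult females taken from sheep abomasa 10 to 15 weeks postinfection, held in RPMI 1640-based medium (pH 6.8) at 37°C, in groups of 10. Ivermectin in DMSO given at 0.1 to 100 nM; DMSO-only controls at 0.2% final. [3H]inulin (4 μCi/ml final) added after 6 h. After a further 24 h, worms solubilized in 0.5 M KOH at 50°C overnight, neutralized, and radioactivity counted. Done in triplicate.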

[4] = system: Haemonchus contortus; test: Antiparasitic activity against adult Haemonchus contortus assessed as reduction in FITC-dextran uptake at 10 nM after 24 hrs
Outline: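 Groups of about 10 adult worms held 6 h with or without 10 nM ivermectin. FITC-dextran (40 kDa, 5 mg/ml final) then added. After 24 h, worms washed in PBS, fixed in 10% formalin, and photographed under white and UV light as a measure of feeding.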

[5] = system: Haemonchus contortus; test: Antiparasitic activity against adult Haemonchus contortus pharyngeal ligation model assessed as decrease [3H]inulin uptake at 10 nM

Question: Which results are given for IVERMECTIN?
Answer: Activity [1]: inactive; Activity [2]: Dose-dependent effect; Activity [3]: inactive; Activity [4]: Active; Activity [5]: Active
